According to ChEMBL document CHEMBL1125286, “Zatosetron, a potent, selective, and long-acting 5HT3 receptor antagonist: synthesis and structure-activity relationships” (J Med Chem, 1992):

Columns and labels:
[1] = biological target: T1, Serotonin 3 (5-HT3) receptor (Rattus norvegicus) (UniProt P35563+Q9JJ16); assay: 5-hydroxytryptamine 3 receptor antagonistic activity measured by inhibition of 5-HT-induced bradycardia (iv administration 10 ug/kg dose in urethane-anesthetized rats); type: functional, organism-based
Summary of the method: (§1)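 Urethane-anesthetized rats. First 5HT challenge 30 μg/kg iv gives a transient bradycardia. Once heart rate is back at steady state (≤5 min), test compound or saline goes in via the femoral vein. 5HT 30 μg/kg iv is repeated 15 min later. % inhibition is the difference between first and second bradycardia at peak, each animal its own control. Means ± SEM, groups of 3–16 rats.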

[2] = biological target: T1, Serotonin 3 (5-HT3) receptor (Rattus norvegicus); assay: 5-hydroxytryptamine 3 receptor antagonistic activity was measured by the inhibition of 5H+ T-induced bradycardia after iv administration of 3 ug/kg dose in urethane-anesthetized rats; type: functional, organism-based
Summary of the method: (§2)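 Urethane-anesthetized rats; antagonist or saline given iv via femoral vein after heart rate settled (≤5 min) from an initial 5HT challenge (30 µg/kg iv). 5HT was given again 15 min later. Peak bradycardia measured, each rat its own control; % inhibition = difference between first and second responses. Groups of 3–16 rats, means ± SEM.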

[3] = biological target: T1, Serotonin 3 (5-HT3) receptor (Rattus norvegicus); assay: Compound was tested for the inhibition of 5-HT-induced bradycardia after intravenous administration of 0.3 ug/kg dose in urethane-anesthetized rats; type: functional, organism-based; summary of the method: as §2
[4] = biological target: T1, Serotonin 3 (5-HT3) receptor (Rattus norvegicus); assay: Compound was tested for the inhibition of 5-HT-induced bradycardia after intravenous administration of 1 ug/kg dose in urethane-anesthetized rats; type: functional, organism-based; summary of the method: as §2
[5] = biological target: T1, Serotonin 3 (5-HT3) receptor (Rattus norvegicus); assay: Compound was tested for the inhibition of 5-HT-induced bradycardia after peroral administration of 100 ug/kg dose in urethane-anesthetized rats; type: functional, organism-based
Summary of the method: (§3)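 Fasted rats gavaged (5 mL/kg) with antagonist or vehicle (distilled water). Urethane anesthesia and surgical preparation followed, 15–20 min before 5HT challenge. 5HT 30 µg/kg iv given 1 h after dosing, with vehicle-treated rats as controls. Peak % inhibition of bradycardia in groups of 3–11, means ± SEM.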

[6] = biological target: T1, Serotonin 3 (5-HT3) receptor (Rattus norvegicus); assay: Compound was tested for the inhibition of 5-HT-induced bradycardia after peroral administration of 1000 ug/kg dose in urethane-anesthetized rats; type: functional, organism-based; summary of the method: as §3
[7] = biological target: T1, Serotonin 3 (5-HT3) receptor (Rattus norvegicus); assay: Compound was tested for the inhibition of 5-HT-induced bradycardia after peroral administration of 30 ug/kg dose in urethane-anesthetized rats; type: functional, organism-based; summary of the method: as §3
[8] = biological target: T1, Serotonin 3 (5-HT3) receptor (Rattus norvegicus); assay: Compound was tested for the inhibition of 5-HT-induced bradycardia after peroral administration of 300 ug/kg dose in urethane-anesthetized rats; type: functional, organism-based
Summary of the method: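 Fasted rats dosed by gavage (5 mL/kg) with compound or distilled-water vehicle. Urethane anesthesia and surgical preparation 15–20 min before challenge. 5HT 0.03 mg/kg iv given 1 h after dosing. Peak bradycardia is compared with vehicle-treated controls. Means ± SEM, groups of 3–11 rats.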

[9] = biological target: T1, Serotonin 3 (5-HT3) receptor (Rattus norvegicus); assay: Inhibition of 5-HT-induced bradycardia by 5-hydroxytryptamine 3+; type: functional
[10] = biological target: T1, Serotonin 3 (5-HT3) receptor (Rattus norvegicus); assay: Compound was tested for the inhibition of 5-HT-induced bradycardia after peroral administration of 0.1 mg/kg at 0.5 hours in urethane-anesthetized rats; type: functional, organism-based; design: dose 0.1 mg/kg; conditions: at 0.1 mg/kg
Summary of the method: (§4)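 Duration study: antagonist or vehicle gavaged to conscious fasted rats (5 mL/kg). Rats were urethane-anesthetized and surgically prepared, then challenged with 5HT 0.03 mg/kg iv at the stated time after dosing. Vehicle-treated rats served as controls. Peak inhibition of bradycardia recorded in groups of 3–11, means ± SEM.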

[11] = biological target: T1, Serotonin 3 (5-HT3) receptor (Rattus norvegicus); assay: Compound was tested for the inhibition of 5-HT-induced bradycardia after peroral administration of 0.1 mg/kg at 1 hour in urethane-anesthetized rats; type: functional, organism-based; design: dose 0.1 mg/kg; conditions: at 0.1 mg/kg; summary of the method: as §4
[12] = biological target: T1, Serotonin 3 (5-HT3) receptor (Rattus norvegicus); assay: Compound was tested for the inhibition of 5-HT-induced bradycardia after peroral administration of 0.1 mg/kg at 16 hours in urethane-anesthetized rats; type: functional, organism-based; design: dose 0.1 mg/kg; conditions: at 0.1 mg/kg; summary of the method: as §4
[13] = biological target: T1, Serotonin 3 (5-HT3) receptor (Rattus norvegicus); assay: Compound was tested for the inhibition of 5-HT-induced bradycardia after peroral administration of 0.1 mg/kg at 3 hours in urethane-anesthetized rats; type: functional, organism-based; design: dose 0.1 mg/kg; conditions: at 0.1 mg/kg; summary of the method: as §4
[14] = biological target: T1, Serotonin 3 (5-HT3) receptor (Rattus norvegicus); assay: Compound was tested for the inhibition of 5-HT-induced bradycardia after peroral administration of 0.1 mg/kg at 6 hours in urethane-anesthetized rats; type: functional, organism-based; design: dose 0.1 mg/kg; conditions: at 0.1 mg/kg; summary of the method: as §4
[15] = test system: Serotonin 3 receptor (Cavia porcellus); assay: In vitro binding affinity was measured for 5-hydroxytryptamine 3 receptor in the guinea pig ileum.
[16] = biological target: T1, Serotonin 3 (5-HT3) receptor (Rattus norvegicus); assay: Compound was tested for the inhibition of 5-HT-induced bradycardia after peroral administration in urethane-anesthetized rats
[17] = biological target: T1, Serotonin 3 (5-HT3) receptor (Rattus norvegicus); assay: 5-HT3 receptor antagonistic activity was measured by the inhibition of 5-HT-induced bradycardia after iv administration of 1000 ug/kg dose in urethane-anesthetized rats; type: functional, organism-based; summary of the method: as §1
[18] = biological target: T1, Serotonin 3 (5-HT3) receptor (Rattus norvegicus); assay: 5-hydroxytryptamine 3 receptor antagonistic activity was measured by the inhibition of 5H+ T-induced bradycardia after iv administration of 1000 ug/kg dose in urethane-anesthetized rats; type: functional, organism-based; summary of the method: as §1
[19] = biological target: T1, Serotonin 3 (5-HT3) receptor (Rattus norvegicus); assay: 5-hydroxytryptamine 3 receptor antagonistic activity as inhibition of 5-HT-induced bradycardia after iv administration of 100 ug/kg dose in urethane-anesthetized rats; type: functional, organism-based; summary of the method: as §1

| Structure (SMILES) | inhibition [1] | inhibition [2] | other results |
| --- | --- | --- | --- |
| CN1C2CCC1CC(NC(=O)c1cc(Br)cc3c1OC(C)(C)C3)C2 (stereo not given) | 68.7% | 15.9% |  |
| CN1C2CCC1CC(NC(=O)c1ccc3c(c1)CC(C)(C)O3)C2 (stereo not given) | 16.7% |  |  |
| COc1cc2c(c(C(=O)NC3CC4CCC(C3)N4C)c1)OC(C)(C)C2 (stereo not given) | 2.9% |  |  |
| CN1C2CCC1CC(NC(=O)c1cccc3c1OC(C)(C)C3)C2 (stereo not given) | 47.5% | 13.7% |  |
| CN1C2CCC1CC(OC(=O)c1cccc3c1OC(C)(C)C3)C2 (stereo not given) | 38% | 20.8% |  |
| CC1Cc2cc(Cl)cc(C(=O)NC3CC4CCC(C3)N4C)c2O1 (stereo not given) | 80% | 79.8% | inhibition [3]: 11%; inhibition [4]: 58.1%; inhibition [5]: 74.6%; inhibition [6]: 94.6%; inhibition [7]: 21.9%; inhibition [8]: 89.7%; ED50 [9]: 0.001 mg/kg; inhibition [10]: 87%; inhibition [11]: 74.6%; inhibition [12]: 0%; inhibition [13]: 75.2%; inhibition [14]: 71.4%; -Log KB [15]: 8.27; ED50 [16]: 0.063 mg/kg |
| COc1cc2c(c(C(=O)OC3CC4CCC(C3)N4C)c1)OC(C)C2 (stereo not given) | 4.1% |  |  |
| Cc1cc2cccc(C(=O)OC3CC4CCC(C3)N4C)c2o1 (stereo not given) | 7.3% |  |  |
| CN1CCC(OC(=O)c2ccccc2)CC1 |  |  | inhibition [17]: 0% |
| CC1Cc2cc(F)cc(C(=O)OC3CC4CCC(C3)N4C)c2O1 (stereo not given) | 32.2% |  |  |
| CN1C2CCC1CC(NC(=O)c1cc(F)cc3c1OC(C)(C)C3)C2 (stereo not given) | 71.7% |  |  |
| CN1[C@@H]2CC[C@H]1C[C@H](OC(=O)c1ccccc1)C2 |  |  | inhibition [18]: 88.1% |
| CN1C2CCC1CC(NC(=O)c1cc(O)cc3c1OC(C)(C)C3)C2 (stereo not given) | 54.7% |  |  |
| CN1[C@@H]2CC[C@H]1C[C@@H](NC(=O)c1cc(Cl)cc3c1OC(C)(C)C3)C2 (stereo in doubt; 50) | 67.1% | 25.9% |  |
| CN1C2CCC1CC(OC(=O)c1ccccc1Oc1ccccc1)C2 (stereo not given) |  |  | inhibition [18]: 54.5% |
| CN1C2CCC1CC(NC(=O)c1c(Cl)ccc3c1OC(C)(C)C3)C2 (stereo not given) | 0.8% |  |  |
| COc1cc2c(c(C(=O)NC3CC4CCC(C3)N4C)c1)OC(C)C2 (stereo not given) | 28.9% |  |  |
| CN1C2CCC1CC(OC(=O)c1cccc3c1OCC3)C2 (stereo not given) | 27% |  | inhibition [19]: 51.2% |
| Cc1cc2c(c(C(=O)NC3CC4CCC(C3)N4C)c1)OC(C)(C)C2 (stereo not given) | 87.1% | 11.2% |  |
